{"source": "ChEMBL document CHEMBL4411301", "about": "“Design, Biological Evaluation, and Molecular Modeling of Tetrahydroisoquinoline Derivatives: Discovery of A Potent P-Glycoprotein Ligand Overcoming Multidrug Resistance in Cancer Stem Cells” (J Med Chem, 2019)", "key": {"[1]": {"biological_target": "T1, ATP-dependent translocase ABCB1 (Homo sapiens, UniProt P08183)", "T1 sequence (P08183 whole entry)": "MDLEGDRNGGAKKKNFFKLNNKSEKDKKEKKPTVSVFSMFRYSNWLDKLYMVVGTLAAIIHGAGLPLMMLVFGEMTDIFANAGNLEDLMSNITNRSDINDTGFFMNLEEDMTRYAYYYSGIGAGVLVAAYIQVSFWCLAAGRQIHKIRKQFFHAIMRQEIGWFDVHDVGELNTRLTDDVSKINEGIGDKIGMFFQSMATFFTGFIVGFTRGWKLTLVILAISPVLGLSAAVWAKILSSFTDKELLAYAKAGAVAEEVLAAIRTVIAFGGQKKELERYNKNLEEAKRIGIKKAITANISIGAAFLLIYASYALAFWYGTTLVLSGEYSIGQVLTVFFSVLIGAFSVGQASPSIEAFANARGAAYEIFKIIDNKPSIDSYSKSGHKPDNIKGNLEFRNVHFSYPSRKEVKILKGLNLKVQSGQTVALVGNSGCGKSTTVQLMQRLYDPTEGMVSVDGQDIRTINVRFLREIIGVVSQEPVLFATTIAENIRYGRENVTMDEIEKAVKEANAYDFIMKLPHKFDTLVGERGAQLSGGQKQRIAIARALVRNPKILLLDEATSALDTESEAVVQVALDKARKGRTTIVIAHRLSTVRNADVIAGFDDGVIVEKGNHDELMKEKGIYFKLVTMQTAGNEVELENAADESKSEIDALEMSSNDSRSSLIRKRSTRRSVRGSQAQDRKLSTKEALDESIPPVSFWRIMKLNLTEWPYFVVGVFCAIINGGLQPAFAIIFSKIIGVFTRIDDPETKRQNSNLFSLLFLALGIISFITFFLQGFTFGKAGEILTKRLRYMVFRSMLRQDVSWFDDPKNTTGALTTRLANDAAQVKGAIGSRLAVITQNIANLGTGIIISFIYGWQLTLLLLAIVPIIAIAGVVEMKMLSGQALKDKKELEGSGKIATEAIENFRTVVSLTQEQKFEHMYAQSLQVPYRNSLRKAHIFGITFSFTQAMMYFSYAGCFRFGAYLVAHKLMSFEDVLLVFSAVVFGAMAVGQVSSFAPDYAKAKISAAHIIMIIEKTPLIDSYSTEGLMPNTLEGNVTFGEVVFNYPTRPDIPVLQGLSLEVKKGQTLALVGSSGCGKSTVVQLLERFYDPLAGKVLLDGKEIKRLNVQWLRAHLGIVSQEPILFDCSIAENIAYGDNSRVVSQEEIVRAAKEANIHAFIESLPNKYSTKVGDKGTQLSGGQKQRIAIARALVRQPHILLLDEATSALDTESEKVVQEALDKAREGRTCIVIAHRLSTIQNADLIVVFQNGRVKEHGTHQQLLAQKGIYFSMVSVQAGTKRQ", "experiment": "Inhibition of MDR1 in human primary glioblastoma stem cells assessed as increase in intracellular doxorubicin accumulation at 10 to 10000 nM after 3 hrs by spectrofluorimetric analysis", "type": "cell-based", "how_it_was_run": "(§1)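 Differentiated or stem cells from primary glioblastoma or mesothelioma of 3 patients (stem cells used within passage 6). Incubated 3 h with 5 µM doxorubicin, alone or with compound (DMSO 1% v/v). Washed, lysed in ethanol/0.3 N HCl, doxorubicin fluorescence read at ex 475/em 553 nm and expressed as nmol/mg cell protein via calibration curve. Duplicates, n=3, mean ± SEM.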"}, "Homo sapiens [2]": {"species": "Homo sapiens", "experiment": "Induction of intracellular doxorubicin accumulation in human differentiated primary glioblastoma cells at 10 to 10000 nM after 3 hrs by spectrofluorimetric analysis", "type": "functional, cell-based", "how_it_was_run": "as §1"}, "[3]": {"biological_target": "T1, ATP-dependent translocase ABCB1", "experiment": "Inhibition of MDR1 in human primary glioblastoma stem cells assessed as increase in doxorubicin-induced reduction in cell viability at 1 uM after 24 hrs by LDH release assay"}, "[4]": {"biological_target": "T1, ATP-dependent translocase ABCB1", "experiment": "Inhibition of MDR1 in human primary mesothelioma stem cells assessed as increase in doxorubicin-induced reduction in cell viability at 1 uM after 24 hrs by LDH release assay"}, "Homo sapiens [5]": {"species": "Homo sapiens", "experiment": "Potentiation of doxorubicin-induced cytotoxicity in human differentiated primary glioblastoma cells assessed as increase in doxorubicin-induced reduction in cell viability at 1 uM after 24 hrs by LDH release assay", "type": "functional, cell-based"}, "[6]": {"biological_target": "T1, ATP-dependent translocase ABCB1", "experiment": "Inhibition of MDR1 in human primary mesothelioma stem cells assessed as increase in intracellular doxorubicin accumulation at 10 to 10000 nM after 3 hrs by spectrofluorimetric analysis", "type": "cell-based", "how_it_was_run": "as §1"}, "[7]": {"biological_target": "T1, ATP-dependent translocase ABCB1", "experiment": "Inhibition of MDR1 in human primary glioblastoma stem cells assessed as increase in doxorubicin-induced reduction in cell viability at 1 uM after 72 hrs by ATPlite luminescence assay", "how_it_was_run": "(§2)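 Primary glioblastoma or mesothelioma differentiated and stem cells incubated 72 h with medium, 5 µM doxorubicin, 10 nM compound or 1 µM elacridar, alone or combined (DMSO 1% v/v). Viability by ATPlite luminescence as % of untreated RLU. Quadruplicates, n=3, mean ± SEM, one-way ANOVA.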"}, "[8]": {"biological_target": "T1, ATP-dependent translocase ABCB1", "experiment": "Inhibition of MDR1 in human primary mesothelioma stem cells assessed as increase in doxorubicin-induced reduction in cell viability at 1 uM after 72 hrs by ATPlite luminescence assay", "how_it_was_run": "as §2"}, "Homo sapiens [9]": {"species": "Homo sapiens", "experiment": "Potentiation of doxorubicin-induced cytotoxicity in human differentiated primary mesothelioma stem cells assessed as increase in doxorubicin-induced reduction in cell viability at 1 uM after 72 hrs by ATPlite luminescence assay", "type": "functional, cell-based", "how_it_was_run": "as §2"}, "Homo sapiens [10]": {"species": "Homo sapiens", "experiment": "Potentiation of doxorubicin-induced cytotoxicity in human differentiated primary glioblastoma cells assessed as increase in doxorubicin-induced reduction in cell viability at 1 uM after 72 hrs by ATPlite luminescence assay", "type": "functional, cell-based", "how_it_was_run": "as §2"}, "Homo sapiens [11]": {"species": "Homo sapiens", "experiment": "Induction of intracellular doxorubicin accumulation in human differentiated primary mesothelioma stem cells at 10 to 10000 nM after 3 hrs by spectrofluorimetric analysis", "type": "functional, cell-based", "how_it_was_run": "as §1"}, "Homo sapiens [12]": {"species": "Homo sapiens", "experiment": "Potentiation of doxorubicin-induced cytotoxicity in human differentiated primary mesothelioma stem cells assessed as increase in doxorubicin-induced reduction in cell viability at 1 uM after 24 hrs by LDH release assay", "type": "functional, cell-based"}}, "note": "The source made the active and inactive calls. The rule behind the calls is not given here."}
{"compound": "COc1cc2c(cc1OC)CN(CCc1ccc(NC(=O)c3cccc4c(=O)c5cccc(OC)c5[nH]c34)cc1)CC2", "note": "[ELACRIDAR]", "values": [{"measurement": "inhibition (INH)", "setting": "[1]", "value": "Active"}, {"measurement": "Activity", "setting": "Homo sapiens [2]", "value": "inactive"}, {"measurement": "inhibition (INH)", "setting": "[3]", "value": "Active"}, {"measurement": "inhibition (INH)", "setting": "[4]", "value": "Active"}, {"measurement": "Activity", "setting": "Homo sapiens [5]", "value": "inactive"}, {"measurement": "inhibition (INH)", "setting": "[6]", "value": "Active"}, {"measurement": "inhibition (INH)", "setting": "[7]", "value": "Active"}, {"measurement": "inhibition (INH)", "setting": "[8]", "value": "Active"}, {"measurement": "Activity", "setting": "Homo sapiens [9]", "value": "inactive"}, {"measurement": "Activity", "setting": "Homo sapiens [10]", "value": "inactive"}, {"measurement": "Activity", "setting": "Homo sapiens [11]", "value": "inactive"}, {"measurement": "Activity", "setting": "Homo sapiens [12]", "value": "inactive"}]}
